Data set [1] deals with T1, mouse SR-BI (Mus musculus, UniProt Q61009).
T1 sequence (Q61009 1-509): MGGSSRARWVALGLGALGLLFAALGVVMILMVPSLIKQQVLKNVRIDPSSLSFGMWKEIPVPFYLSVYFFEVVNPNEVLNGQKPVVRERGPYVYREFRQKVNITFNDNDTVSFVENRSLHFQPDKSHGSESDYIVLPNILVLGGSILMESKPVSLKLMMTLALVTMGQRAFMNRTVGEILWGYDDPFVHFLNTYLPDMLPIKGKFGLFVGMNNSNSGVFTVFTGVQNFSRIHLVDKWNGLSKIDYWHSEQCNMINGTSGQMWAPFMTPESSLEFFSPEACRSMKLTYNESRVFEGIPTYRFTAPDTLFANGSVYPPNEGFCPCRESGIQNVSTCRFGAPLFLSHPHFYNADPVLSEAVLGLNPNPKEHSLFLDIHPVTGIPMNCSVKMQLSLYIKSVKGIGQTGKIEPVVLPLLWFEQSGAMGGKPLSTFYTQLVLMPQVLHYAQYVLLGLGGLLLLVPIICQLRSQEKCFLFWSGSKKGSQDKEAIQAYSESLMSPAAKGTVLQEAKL
The note with it: read-out: IC50 in the primary assay; previous probes; cited from earlier work.

The target of data set [2] is T1, mouse SR-BI. Description: DiI-HDL uptake assay. The class given is cell-based. The note with it: for activity in DiI uptake assay (in words): inhibition of SR-BI-mediated lipid uptake. A digest of the protocol:
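CHO cells (ldlA line) overexpressing mouse SR-BI take up the fluorescent lipid DiI from DiI-labeled HDL particles. In the high-throughput screen, compounds were tested at 12.5 μM against 1 μM BLT-1 as the positive control. Plates with Z′ < 0.3 were excluded, and a counterscreen removed compounds that quenched DiI-HDL fluorescence in a dose-dependent manner. IC50 values came from retests of compounds as purified dry powders.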

The nature of data set [3]: Solubility in PBS. The class given is physicochemical. The note with it: in PBS (with 1% DMSO).

Where two headings read alike, the source gives them in different places.

In the case of `COCC(=O)n1ccc2cc(-c3csc(NC(=O)c4cc(OC)cc(OC)c4)n3)ccc21` [ML278], the IC50 in data set [1] was 6 nM.
In the case of `C[C@@H]1CN([C@H](C)CN)C(=O)c2cc(NC(=O)Cc3cn(C)c4ccccc34)ccc2O[C@H]1CN(C)S(=O)(=O)c1ccc(Cl)cc1` [Compound 9], in data set [2], the “activity in DiI uptake assay (in words)” value is “inactive”.
As for `CC(C)NC(=O)Nc1ccc2c(c1)C(=O)N(C(C)C)C[C@@H](C)[C@H](CN(C)S(=O)(=O)c1ccc(Cl)cc1)O2` [Compound 12], in data set [2], the “activity in DiI uptake assay (in words)” value is “weak activity”.
On to `C[C@@H]1CN([C@H](C)CO)C(=O)c2cc(NC(=O)Cc3cn(C)c4ccccc34)ccc2O[C@H]1CN(C)S(C)(=O)=O` [Compound 1g], for which the “activity in DiI uptake assay (in words)” value in data set [2] is “weak potency”. Besides, the solubility entry in data set [3] is on record as “good solubility”.
`COC[C@@H](C)N1C[C@@H](C)[C@H](CN(C)S(=O)(=O)c2ccc(Cl)cc2)Oc2ccc(NC(=O)NC(C)C)cc2C1=O` [Compound 11]: the “activity in DiI uptake assay (in words)” value in data set [2] was “only weakly active”.
As to `C[C@@H]1CN([C@H](C)CO)C(=O)c2cc(NC(=O)Cc3cn(C)c4ccccc34)ccc2O[C@H]1CN(C)S(=O)(=O)c1ccc(Cl)cc1` [Compound 1a], the IC50 in data set [2] worked out at 460 nM.
Consider `CC(C)NC(=O)Nc1cccc2c1O[C@@H](CN(C)S(=O)(=O)c1ccc(Cl)cc1)[C@H](C)CN([C@H](C)CO)C2=O` [Compound 3], for which the “activity in DiI uptake assay (in words)” value in data set [2] was “inactive”.
For `CC(C)NC(=O)Nc1ccc2c(c1)C(=O)N([C@H](C)CO)C[C@@H](C)[C@H](CN(C)S(=O)(=O)c1ccc(Cl)cc1)O2` [Compound 4], the “activity in DiI uptake assay (in words)” value in data set [2] is “abrogated the activity”.
As to `C[C@@H]1CN([C@H](C)CN(C)C)C(=O)c2cc(NC(=O)Cc3cn(C)c4ccccc34)ccc2O[C@H]1CN(C)S(=O)(=O)c1ccc(Cl)cc1` [Compound 10], the “activity in DiI uptake assay (in words)” value in data set [2] is “inactive”.
On to `C[C@@H]1CN([C@H](C)CO)C(=O)c2cc(NC(=O)C3CCCCC3)ccc2O[C@H]1CN(C)S(=O)(=O)c1cccc(Cl)c1` [Compound 6], for which half-maximal inhibition in data set [2] (DiI uptake assay, average of at least two measurements (Table 4, various analogs)) (IC50) required 800 nM.
On to `C[C@@H]1CN([C@H](C)CO)C(=O)c2cc(NC(=O)C3CCCCC3)ccc2O[C@H]1CN(C)C(=O)c1ccc(Cl)cc1` [Compound 5], for which the “activity in DiI uptake assay (in words)” value in data set [2] was “inactive”.

(Values after publication PMC4469080 (Bioorganic & medicinal chemistry letters, 2015).)
